rRNA inh HTS: inhibits bacterial ribosomal RNA function over humanized ribosomes | E. coli WT GFP vs humanized-ribosome RFP mutants, fluorescence, 24 h; hits give low values; DMSO median 0, no signal -100 | GFP signal change (wild-type ribosome), % (test concentration not listed) | 350,000 compounds, 1.6% hits | AID 720706;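 active means significant combined selectivity score with lowered wild-type GFP, culture density cut under 30%, mutant RFP and density less affected; inactive means any of these conditions unmet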
PGC1a acetyl inh: PGC1a acetylation modulation, inhibitor mode | U2OS PGC1a acetylation, AlphaScreen anti-acetyl-lysine; with virally co-expressed GCN5 acetyltransferase | inhibition, % at 15.6 µM | 350,000 compounds, 0.17% hits;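 active means every replicate shows inhibition of at least 40%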;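 further: 0% = neutral control wells and 100% = positive control wells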
ERAP1 inh: ERAP1 (human) enzyme inhibition | Q9NZ08 | recombinant ERAP1, Leu-AMC fluorescence, 60 min | inhibition, % at 10.7 µM | 340,000 compounds, 0.15% hits | AID 652197;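 active means mean replicate inhibition of at least 30%, or all replicates individually reaching that 30% level; inactive means mean below 30% and not every replicate reaching it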;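 further: 0% = neutral control wells and 100% = L-leucinethiol positive control wells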
Target sequence (Q9NZ08 whole entry, looked up): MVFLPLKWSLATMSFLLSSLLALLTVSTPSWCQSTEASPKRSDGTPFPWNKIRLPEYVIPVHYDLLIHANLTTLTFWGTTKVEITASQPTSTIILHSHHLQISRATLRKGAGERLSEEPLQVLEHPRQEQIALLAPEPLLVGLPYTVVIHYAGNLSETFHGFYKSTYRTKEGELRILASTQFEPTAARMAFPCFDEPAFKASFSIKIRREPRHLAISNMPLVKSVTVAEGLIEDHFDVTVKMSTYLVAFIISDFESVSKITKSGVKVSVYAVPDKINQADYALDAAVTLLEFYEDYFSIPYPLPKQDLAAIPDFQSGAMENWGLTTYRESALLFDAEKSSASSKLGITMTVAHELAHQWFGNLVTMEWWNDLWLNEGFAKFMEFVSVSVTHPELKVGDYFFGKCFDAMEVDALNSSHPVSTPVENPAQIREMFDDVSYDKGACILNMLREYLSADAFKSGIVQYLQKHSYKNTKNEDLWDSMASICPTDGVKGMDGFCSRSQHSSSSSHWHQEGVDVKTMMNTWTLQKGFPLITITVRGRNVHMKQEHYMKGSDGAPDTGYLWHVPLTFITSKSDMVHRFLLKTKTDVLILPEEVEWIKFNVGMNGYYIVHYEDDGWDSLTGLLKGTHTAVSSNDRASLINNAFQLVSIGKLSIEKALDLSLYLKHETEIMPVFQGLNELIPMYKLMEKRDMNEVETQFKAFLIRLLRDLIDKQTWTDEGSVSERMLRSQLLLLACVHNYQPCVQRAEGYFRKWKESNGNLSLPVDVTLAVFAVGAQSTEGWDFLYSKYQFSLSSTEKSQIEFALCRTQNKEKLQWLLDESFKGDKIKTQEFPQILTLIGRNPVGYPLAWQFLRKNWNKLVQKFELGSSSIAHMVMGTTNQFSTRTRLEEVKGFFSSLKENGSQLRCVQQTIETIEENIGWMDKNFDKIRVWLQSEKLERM
Cneo AK release: causes C. neoformans cell lysis. adenylate kinase release luminescence, 4 h; normalised: neutral wells 0, clomiphene wells 100. lysis activity, % at 15 µM. 360,000 compounds, 0.2% hits;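 active means mean lysis activity across replicates of at least 80%, whatever share of replicates individually reach that level; inactive means mean lysis activity below 80%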
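Schedule: static 4 h at 37 °C with compound, 1 h detection; system: C. neoformans cells; benchmarks: Clomiphene as positive control; buffer or medium: fresh YPD medium; measure: luminescence rise reflecting yeast cell lysis; measured by: luminescent adenylate kinase detection reagent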
HIV Env fusion: inhibitors of HIV Env-mediated cell fusion. AID 651610. 360,000 compounds, 1.1% hits. inhibition, % at 12.3 µM. HeLa-JRFL Env/CEM21 cell fusion, luciferase;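 active means mean replicate inhibition score of at least 50 and every replicate individually at or above 50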;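 further: 0% = plate neutral controls and 100% = maraviroc near 300 nM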
FGF22 binding: shifts melting point of recombinant human FGF22; Q9HCT0; recombinant FGF22 thermal shift, SYPRO orange fluorescence; percent of sucrose octasulfate shift, DMSO zero; activity (Tm shift, normalised), % at 9.99 µM; 340,000 compounds, 1.5% hits;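 active means mean Tm shift, scaled 0 neutral to 100 positive control, at about 1.3% or above, every replicate too, limit read from the data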
* hit, by the source's call; ? = inconclusive; nt = no result given; [ ] = another dose, or the depositor's remark. Hits are enriched below; roughly 3.5% of the tested compounds scored in any of these assays.

SMILES	rRNA inh HTS	PGC1a acetyl inh	ERAP1 inh	Cneo AK release	HIV Env fusion	FGF22 binding
COc1ccc(OCCSc2ncccn2)cc1	nt	8.6	nt	0.9	-172.0	nt
Cn1cc([N+](=O)[O-])c(C(=O)Nc2nc(-c3ccc(Cl)cc3)cs2)n1	nt	62.9*	nt	2.0	nt	nt
Cc1ccc(C2CC(=O)c3cnc(N4CCc5ccccc5C4)nc3C2)cc1 (stereo not given)	nt	10.6	nt	-4.2	67.5*	nt
CN1C(=O)c2cc(NS(=O)(=O)c3cccc(F)c3)ccc2OC[C@@H]2O[C@@H](CC(=O)O)CC[C@H]21	-0.5	5.9	-4.3	96.5*	nt	0.0
CCC(=O)N1C[C@@H]2[C@H](c3ccccc31)[C@H](CO)N2Cc1cc(F)ccc1F	-3.5	-3.3	-3.0	7.5	nt	-0.8
C[C@@H]1CN([C@H](C)CO)C(=O)c2cccc(NS(=O)(=O)c3ccc(Cl)cc3)c2O[C@H]1CN(C)CC1CCCCC1	-1.6	nt	-1.2	2.5	88.4*[16.7 µM]	-0.6
CO[C@@H]1CN(C)C(=O)c2ccc(NC(=O)C3CC3)cc2OC[C@H](C)N(C)C[C@@H]1C	1.4	-16.4	-2.5	-2.6	nt	0.0
N#Cc1ccc(-c2ccc(OCC(=O)Nc3cccnc3)cc2)cc1	-10.1	0.8	-0.5	6.8	59.4*	0.0
C[C@@H]1CCCCO[C@H](CN(C)Cc2ccc(C(F)(F)F)cc2)[C@H](C)CN([C@H](C)CO)C(=O)c2cc(NC(=O)Cc3ccccc3)ccc2O1	1.5	?	nt	-1.0	57.0*[16.7 µM]	0.2
CCOC(=O)c1cnc2c(cnn2C)c1NCc1ccc(OC)cc1	-19.0*	8.8	-2.0	-15.5	-2.1	0.2
COC(=O)COc1ccc(S(=O)(=O)N2CCc3ccccc3C2)cc1C	-25.9*	-3.1	-0.5	-0.4	nt	nt
CO[C@@H]1CN(C)C(=O)c2ccc(NS(C)(=O)=O)cc2OC[C@H](C)N(C)C[C@H]1C	-0.2	9.0	-1.2	-2.3	nt	-0.2
Nc1ncnc2c1ncn2CCOc1ccccc1	nt	-2.0	nt	3.2	-167.1	nt
O=C(/C=C/c1ccc(Br)cc1)NC(=S)N1CCOCC1	-3.7	2.5	-9.6	nt	-4.5	43.8*
O=C(O)CN1CCc2ccccc2C1	8.1	-1.3	9.4	-0.8	8.2	43.1*
NC(Cc1ccc(Cl)cc1)c1csc(Nc2ccc(C(=O)c3ccccc3)cc2)n1 (stereo not given)	-59.0	-42.9	1.7	0.9	-4.4	0.1
CC(NCC1(N2CCOCC2)CCCCC1)C(=O)N1CCc2ccccc21 (stereo not given)	nt	10.3	nt	1.5	-14.4	nt
O=C(c1cn(-c2ccccc2)nc1-c1ccc(Br)cc1)N1CCOCC1	nt	-4.9	-6.8	-2.5	-5.1	-0.2
c1ccc(OCCn2c(-c3ccco3)nc3ccccc32)cc1	-46.0*	-9.3	1.9	6.5	nt	0.5
Cc1ccc(S(=O)(=O)N[C@H]2CC[C@H](CCNC(=O)c3ccccc3F)O[C@@H]2CO)cc1	-2.2	-12.2	-1.4	54.6	10.6[16.7 µM]	-0.3
COc1ccc(C2NC(=O)NC(C)=C2C(=O)OCc2ccccc2)cc1 (stereo not given)	-5.4	-15.5	1.0	0.5	19.0	-0.1
CCOc1ccc(NC(=O)CN(C)C(=O)Cc2ccsc2)cc1OCC	2.3	26.0	1.5	-2.0	nt	-0.2
C[C@H]1CN([C@@H](C)CO)C(=O)c2cccc(NS(=O)(=O)c3ccccc3)c2O[C@@H]1CN(C)Cc1ccc(C(F)(F)F)cc1	3.2	-7.8	1.3	1.2	nt	0.1
COc1ccc(OCC(=O)NNC(=O)Cc2coc3cc(OC)ccc23)cc1	nt	nt	nt	0.7	14.7	nt
COC(=O)Cc1nnn2c1[C@@H](C)[C@@H](c1ccccc1Br)O[C@@H](C)C2	-5.1	nt	-1.2	nt	58.9*	41.0
SMILES	rRNA inh HTS	PGC1a acetyl inh	ERAP1 inh	Cneo AK release	HIV Env fusion	FGF22 binding
C[C@@H]1CN([C@@H](C)CO)C(=O)c2cc(-c3ccccc3)cnc2O[C@H]1CN(C)C(=O)Nc1ccccc1	-0.1	0.2	-2.6	0.0	1.9[16.7 µM]	-0.2
CC(NC(=O)COC(=O)/C=C/c1cccc(F)c1)c1ccccc1 (stereo not given)	0.4	nt	-0.5	-0.1	nt	-0.1
CCN(Cc1ccncc1)C(=O)CCc1nnc(CCc2ccc(OC)cc2)o1	10.0	13.1	-0.1	5.5	-1.4	43.8*
Cc1cc(C)c2c(n1)SCC(=O)N2CC(=O)Nc1ccc(C)c(C)c1	-4.1	nt	nt	0.9	-9.8	0.0
COc1ccc(C(=O)C2CCN(C(=O)c3ccc(F)cc3)CC2)cc1	-15.7	-20.3	1.0	1.6	10.4	-0.1
N#C/C(=N\Nc1ccc(F)cc1)C(=O)C1CC1	-34.5*	0.8	0.4	1.5	4.0	-0.3
O=C(CSc1nc2ccccc2[nH]1)c1ccc2c(c1)OCO2	nt	-0.7	nt	-1.3	-65.7	nt
Cc1cc(/C=C2\C(=N)N3N=C(C(C)C)SC3=NC2=O)c(C)n1Cc1ccccc1	-14.6	48.5*	nt	-8.6	4.1	0.2
C[C@H](CO)N1C[C@H](C)[C@H](CN(C)C(=O)Nc2ccc3c(c2)OCO3)Oc2ccc(NS(=O)(=O)c3ccc(Cl)cc3)cc2C1=O	-0.3	16.1	-3.9	-3.6	nt	-1.1
CCCNC(=O)N1C[C@@H]2[C@H](c3ccccc31)[C@H](CO)N2Cc1ccc(OC)cc1	4.6	0.6	0.2	100.6*	nt	-1.2
O=C(Nc1cccc(F)c1)N1CC(=O)N2[C@H](C1)[C@H](c1ccc(C#Cc3cccnc3)cc1)[C@@H]2CO	-2.0	20.9	2.2	nt	nt	nt
COc1ccc(NC(=O)CSc2nc(C)cc(C)n2)c([N+](=O)[O-])c1	-18.6	nt	4.5	nt	0.6	0.2
CSc1sc(-c2ccnc(SCC(=O)C(C)(C)C)n2)c2c1C(=O)CC(C)(C)C2	3.6	-9.2	8.1	nt	64.5*	-0.1
CSc1ccc(/C=C/c2ccc3cccc(O)c3n2)cc1	-30.2*	nt	12.1	nt	-130.4	0.3
COc1ccc(NC(=O)CN(C)C(=O)c2c(-c3ccccc3Cl)noc2C)cc1	-1.7	nt	-2.7	nt	-6.9	0.2
O=C(CN1CCN(S(=O)(=O)c2ccccc2)CC1)NC1CC1	8.0	-2.3	2.6	-0.2	-53.3	0.0
CCNS(=O)(=O)c1ccc(CCC(=O)Nc2cc(Cl)ccc2Oc2ccccc2)cc1	nt	nt	nt	4.0	107.3*	nt
O=S1(=O)N[C@H](Cc2ccccc2)COc2cc(N3CCCCC3)ccc21	-2.2	nt	-5.1	nt	nt	0.2
Clc1cccc(Cc2c(-c3ccco3)nc3c4ccccc4ccn23)c1	nt	nt	-0.4	nt	6.8	0.1
CCCCCCCCn1ccc(=N)cc1	8.1	3.6	-1.1	-0.9	20.9	0.3
COc1ccc(S(=O)(=O)N2CCOCC2)cc1NC(=O)c1cccc(-n2cccc2)c1	-2.3	nt	-4.8	nt	13.5	-1.3
O=CN/N=C/c1c(O)ccc2ccccc12	-20.0*	nt	2.0	nt	-13.5	0.5
CC(C)(C)c1nnc2sc(SCC(=O)N3CCc4ccccc43)nn2c1=O	17.9	nt	-0.4	0.1	13.9	43.2*

Screening results deposited in PubChem by Broad Institute.
